Reference: paper PMC4775309 (Biochemistry, 2016)

Assays:
Assay in all cases: Fluorescence quenching binding assay, NADPH-free apoenzyme
[1] = biological target: T1, wild-type PicKR3^0 (Streptomyces venezuelae, UniProt Q9ZGI4)
T1 sequence (Q9ZGI4 1150-1343 limits assumed): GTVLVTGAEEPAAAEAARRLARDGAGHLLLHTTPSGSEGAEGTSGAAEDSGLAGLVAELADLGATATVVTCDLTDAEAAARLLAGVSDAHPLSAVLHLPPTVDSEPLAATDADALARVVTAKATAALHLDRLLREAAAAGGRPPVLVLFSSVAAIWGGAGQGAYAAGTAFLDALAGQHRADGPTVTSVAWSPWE
Method in brief: (§1)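 Cofactor removed by dialysis, 36 h, against 50 mM potassium phosphate pH 7.5 with 1 M KBr, 5 mM EDTA and 10% glycerol, then 36 h into 50 mM sodium phosphate pH 7.5 with 10% glycerol. Apoenzyme (1 μM) titrated with (±)-2-methyl-3-ketopentanoyl-SNAC (0–50 mM final), 20 min at room temperature. Fluorescence read at pH 7.2 and 30 °C (ex 280, em 338 nm). Quenching (Fapo−Fobs) fitted to a one-site saturation model for Kd.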

[2] = biological target: T2, wild-type EryKR3^0 (Saccharopolyspora erythraea, UniProt Q03132)
T2 sequence (Q03132 1132-1297 limits assumed): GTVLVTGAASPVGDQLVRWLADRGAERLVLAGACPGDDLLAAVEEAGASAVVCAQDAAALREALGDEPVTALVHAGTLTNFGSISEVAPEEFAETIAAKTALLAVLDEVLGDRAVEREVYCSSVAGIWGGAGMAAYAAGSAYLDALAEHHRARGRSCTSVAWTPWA
Method in brief: as §1

[3] = biological target: wild-type EryKR1 (Saccharopolyspora erythraea, UniProt Q03131)
Method in brief: as §1

Chain of wild-type EryKR1 (Q03131 1613-1790 limits assumed): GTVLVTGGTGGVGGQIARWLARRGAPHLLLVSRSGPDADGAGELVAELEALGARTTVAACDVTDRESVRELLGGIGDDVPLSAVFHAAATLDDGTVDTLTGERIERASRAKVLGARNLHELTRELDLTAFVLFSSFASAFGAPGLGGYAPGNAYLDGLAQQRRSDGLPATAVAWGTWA

Kd [1]: 5 ± 0.3 mM
Kd [2]: 8 ± 0.4 mM
Kd [3]: 7.7 ± 0.4 mM
SMILES: CCC(=O)C(C)C(=O)SCCNC(C)=O (racemic) [compound 1, (±)-2-methyl-3-ketopentanoyl-N-acetycysteamine (SNAC) thioester]
